We go through 26 molecules from ChEMBL document CHEMBL1139764, “Design, synthesis, and structure-activity relationship studies of new phenolic DNA gyrase inhibitors” (2007).

Assay [1] relates to Staphylococcus aureus. Nature of the assay: Antibacterial activity against Staphylococcus aureus Smith by twofold agar dilution method. It counts as functional. In outline: (§1)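 MIC read as lowest inhibitory level in twofold serial dilutions in Müller–Hinton agar; each spot inoculated with 10^4 CFU.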
The subject of the next assay is Escherichia coli. The experiment in a line: Inhibition of Escherichia coli D110 DNA gyrase after 30 mins by supercoiling assay.
Assay [2] deals with Staphylococcus aureus. Nature of the assay: Antibacterial activity against novobiocin R144I-resistant Staphylococcus aureus ATCC 25923 by agar dilution method. Type of assay: functional. The procedure, abridged: as §1
In general terms: In agar dilution, organisms are placed on agar that contains the substance at set levels.

Another assay deals with Streptococcus pyogenes. The experiment in a line: Antibacterial activity against Streptococcus pyogenes beta-15 by agar dilution method. It counts as functional. The procedure, abridged: (§2)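 Twofold serial dilutions in Müller–Hinton agar with an inoculum of 10^4 CFU per spot. The read-out is the minimal inhibitory concentration (MIC).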
Assay [3] deals with Staphylococcus aureus. Nature of the assay: Antibacterial activity against Staphylococcus aureus ATCC 25923 by twofold agar dilution method. Type of assay: functional. The procedure, abridged:
as §1

The subject of assay [4] is Staphylococcus aureus. Nature of the assay: Antibacterial activity against erythromycin, methicillin and trimethoprim-resistant Staphylococcus aureus Smith 744 by twofold agar dilution method. It counts as functional. In outline: as §1
The subject of assay [5] is Staphylococcus aureus. Nature of the assay: Antibacterial activity against methicillin and quinolones-resistant Staphylococcus aureus Smith QR54 by twofold agar dilution method. It counts as functional. The procedure, abridged:
as §1

Assay [6] concerns Staphylococcus epidermidis. Nature of the assay: Antibacterial activity against Staphylococcus epidermidis ATCC 14990 by twofold agar dilution method. Type of assay: functional. In outline: as §2
For a further assay, the system named is Enterococcus faecium. Nature of the assay: Antibacterial activity against ampicillin, trimethoprim and vancomycin-resistant Enterococcus faecium vanA E23-8 by twofold agar dilution method. It counts as functional. In outline: as §1

As usually defined, the MIC is the lowest concentration that inhibits growth of the organism.

Converted amounts (≈) assume the structure as drawn.

As for `Oc1ccc(Cl)cc1CNc1ccc(Cl)cc1`, the MIC in the assay with Staphylococcus aureus [1], with Staphylococcus aureus [2], in the assay with Streptococcus pyogenes, against Staphylococcus aureus [3], in the assay with Staphylococcus aureus [4] and with Staphylococcus aureus [5] was 16 µg/mL (≈ 59.7 µM) in each case. Moreover, the MIC (in assay [6]; against Enterococcus faecium) was 16 µg/mL (≈ 59.7 µM) each time. In the assay on Escherichia coli, the Activity was 5 µg/mL.
Molecule `COC(=O)c1c(C)c(OC)cc(O)c1CNc1cc(Cl)cc(Cl)c1` had an Activity in the assay on Escherichia coli of 4 µg/mL.
Still for that read-out and setting: the value for `COc1ccc(N2C(=O)c3c(C)c(OC)cc(O)c3C2c2[nH]c3ccccc3c2C)cc1` (stereo unspecified) was over 63 µg/mL; that for `Oc1ccc(Br)cc1CNc1ccc(Cl)cc1` was 16 µg/mL.
The same measure, in the same setting: the value for `C=CCC1c2c(O)cc(OC)c(C)c2C(=O)N1c1ccc(OC)cc1` (stereo unspecified) was 2 µg/mL.
In the assay on Escherichia coli, `COC(=O)c1c(C)c(OC)cc(O)c1CNc1ccc(Cl)cc1` returned an Activity of 16 µg/mL.
On the same count and under the same terms, under `COc1ccc(N2C(=O)c3c(C)c(OC)cc(O)c3C2c2ccc(CS)o2)cc1` (stereo unspecified) stands over 63 µg/mL; under `COc1ccc(N2C(=O)c3c(C)c(OC)cc(O)c3C2Sc2ncc[nH]2)cc1` (stereo unspecified), 4 µg/mL; under `Oc1c(Cl)cc(Cl)cc1CNc1ccc(Cl)cc1`, 16 µg/mL.
`COc1ccc(N2C(=O)c3c(C)c(OC)cc(O)c3C2CCO)cc1` (stereo unspecified) came in with an Activity in the assay on Escherichia coli of 4 µg/mL.
Turning to `COc1cc(O)c2c(c1C)C(=O)N1c3cccnc3COC21` (stereo unspecified), the minimum inhibitory concentration (MIC) with Staphylococcus aureus [1] was found to be 1 µg/mL (≈ 3.35 µM); with Staphylococcus aureus [2], 0.5 µg/mL (≈ 1.68 µM); in the assay with Streptococcus pyogenes it was 32 µg/mL (≈ 107 µM); with Staphylococcus aureus [3] it was 1 µg/mL (≈ 3.35 µM); in the assay on Staphylococcus aureus [4], 2 µg/mL (≈ 6.7 µM); with Staphylococcus aureus [5], 1 µg/mL (≈ 3.35 µM). The figures for the minimal inhibitory concentration (MIC) (in assay [6]; in the assay with Enterococcus faecium) were 0.5 µg/mL (≈ 1.68 µM) and over 32 µg/mL, respectively. For the same molecule, in the assay with Escherichia coli, the Activity was determined as 0.13 µg/mL.
`COc1cc(O)c2c(c1C)C(=O)N(c1ccc3[nH]ncc3c1)C2` displayed an Activity with Escherichia coli of 1 µg/mL.
Same read-out and setting: under `COc1cc(O)c2c(c1C)C(=O)N(c1cccc(N)c1)C2` stands 2 µg/mL; under `N#Cc1ccc(NCc2cc(Cl)ccc2O)cc1`, 2 µg/mL.
`COC(=O)CCSC1c2c(O)cc(OC)c(C)c2C(=O)N1c1ccc(OC)cc1` (stereo unspecified) returned an Activity with Escherichia coli of 0.5 µg/mL.
`COc1ccc2c(c1)[C@@H](O)C[C@@H]1c3c(O)cc(OC)c(C)c3C(=O)N21`: the minimum inhibitory concentration (MIC) in the assay with Staphylococcus aureus [1] is 32 µg/mL (≈ 93.7 µM); with Staphylococcus aureus [2], 16 µg/mL (≈ 46.9 µM); against Streptococcus pyogenes, over 32 µg/mL; in the assay on Staphylococcus aureus [3] it was over 32 µg/mL; in the assay on Staphylococcus aureus [4], over 32 µg/mL; with Staphylococcus aureus [5] it was 16 µg/mL (≈ 46.9 µM). For the same molecule, the values for the MIC (in assay [6]; against Enterococcus faecium) were 32 µg/mL (≈ 93.7 µM) and over 32 µg/mL, respectively. The same molecule returned an Activity in the assay on Escherichia coli of 0.5 µg/mL.
On to `Oc1ccc(CNc2ccc(Cl)cc2)c(O)c1`, for which the Activity with Escherichia coli was determined as 16 µg/mL.
Still for that read-out and setting: under `COc1cc(O)c2c(c1C)C(=O)N(c1cccnc1)C2` stands 2 µg/mL; under `COc1cc(O)c2c(c1C)C(=O)N(c1cnc3ccccc3c1)C2`, 0.5 µg/mL.
Take `COc1cc(O)c2c(c1C)C(=O)N1c3ccc(Cl)cc3[C@@H](O)C[C@H]21`: the MIC with Staphylococcus aureus [1] was found to be 4 µg/mL (≈ 11.6 µM); against Staphylococcus aureus [2] it was 4 µg/mL (≈ 11.6 µM); against Streptococcus pyogenes it was 32 µg/mL (≈ 92.5 µM); against Staphylococcus aureus [3], 8 µg/mL (≈ 23.1 µM); against Staphylococcus aureus [4], 16 µg/mL (≈ 46.3 µM); in the assay on Staphylococcus aureus [5] it was 8 µg/mL (≈ 23.1 µM). The values for the minimum inhibitory concentration (MIC) (in assay [6]; against Enterococcus faecium) were 8 µg/mL (≈ 23.1 µM) and over 32 µg/mL, respectively. Also, the Activity in the assay on Escherichia coli was 1 µg/mL.
On to `COc1ccc(N2C(=O)c3c(C)c(OC)cc(O)c3C2Sc2ccc(C)cc2)cc1` (stereo unspecified), for which the Activity in the assay on Escherichia coli stood at 31 µg/mL.
Same read-out and setting: the value for `CCCCSC1c2c(O)cc(OC)c(C)c2C(=O)N1c1ccc(OC)cc1` (stereo unspecified) was 16 µg/mL.
`COc1cc(O)c2c(c1Br)C(=O)N1c3ccc(C)cc3COC21` (stereo unspecified): the minimal inhibitory concentration (MIC) with Staphylococcus aureus [1] came out at 8 µg/mL (≈ 21.3 µM); against Staphylococcus aureus [2], 4 µg/mL (≈ 10.6 µM); in the assay on Streptococcus pyogenes, 16 µg/mL (≈ 42.5 µM); against Staphylococcus aureus [3], 8 µg/mL (≈ 21.3 µM); against Staphylococcus aureus [4], 8 µg/mL (≈ 21.3 µM); against Staphylococcus aureus [5], 8 µg/mL (≈ 21.3 µM). Moreover, the MIC in assay [6] was 2 µg/mL (≈ 5.32 µM); with Enterococcus faecium it was over 32 µg/mL. For the same molecule, in the assay on Escherichia coli, the Activity turned out to be 0.25 µg/mL.
In turn, `COC(=O)c1c(C)c(OC)cc(O)c1CNc1cccc(Cl)c1` registered an Activity with Escherichia coli of 4 µg/mL.
The same measure, in the same setting: the value for `NS(=O)(=O)c1ccc(NCc2cc(Cl)ccc2O)cc1` was 63 µg/mL; that for `Oc1cccc(CNc2ccc(Cl)cc2)c1O` was 16 µg/mL.
